According to publication PMC11756393 (Scientific Reports, 2025):

Tests used:
[1] = test system: macrophages (human monocytes THP-1 differentiated); assay: MTT cytotoxicity assay on macrophages; type: cell-based; conditions: SI as a marker of toxicity
Summary of the method: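 THP-1 monocytes were differentiated to macrophages and grown at 37 °C, 5% CO2 in RPMI 1640 with 10% FBS. Test compound added in triplicate; untreated wells and medium with 1% DMSO served as controls. After 72 h, MTT was added for 4 h, formazan dissolved in DMSO and absorbance read at 490 nm. CC50 by probit analysis, mean ± SD; SI = CC50/amastigote IC50.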

L. tropica promastigotes = assay: MTT assay on promastigotes; type: cell-based, Leishmania tropica; conditions: for Combined effect with meglumine antimonate on promastigotes (in words): combination with MA, compared with MA monotherapy; for Inhibitory activity on promastigotes (in words): compound alone, compared with meglumine antimonate
Summary of the method: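 L. tropica promastigotes grown at 24 °C in RPMI 1640 with 10% FBS, seeded at 5 × 10^5 cells/ml and left overnight. Test compound then added in triplicate for 72 h. MTT for 4 h, formazan dissolved in DMSO, absorbance read at 490 nm. IC50 from nonlinear regression against untreated control. Meglumine antimonate combinations scored by combination index and isobologram additivity line.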

Row | Compound | Safety for mammalian macrophages judged by SI (in words) [1] | Combined effect with meglumine antimonate on promastigotes (in words) (L. tropica promastigotes) | Inhibitory activity on promastigotes (in words) (L. tropica promastigotes)
1 | COc1ccc(C2Oc3ccccc3C=C2[N+](=O)[O-])cc1 (stereo not drawn) [Compound 4d, 2-(4-methoxyphenyl)-3-nitro-2H-chromene] | highly safe | – | –
2 | O=[N+]([O-])C1=Cc2ccccc2OC1c1cccc(OCc2ccc([N+](=O)[O-])cc2)c1 (stereo not drawn) [Compound 4o, 3-nitro-2-(3-((4-nitrobenzyl)oxy)phenyl)-2H-chromene] | highly safe | most pronounced synergistic effects | comparable to meglumine antimonate
3 | O=[N+]([O-])C1=Cc2ccccc2OC1c1cccc(OCc2ccc(Cl)cc2)c1 (stereo not drawn) [Compound 4n, 2-(3-((4-chlorobenzyl)oxy)phenyl)-3-nitro-2H-chromene] | highly safe | most pronounced synergistic effects | comparable to meglumine antimonate
4 | Cc1ccc(COc2cccc(C3Oc4ccccc4C=C3[N+](=O)[O-])c2)cc1 (stereo not drawn) [Compound 4k, 2-(3-((4-methylbenzyl)oxy)phenyl)-3-nitro-2H-chromene] | – | most pronounced synergistic effects | comparable to meglumine antimonate
